Experimental data taken from ChEMBL document CHEMBL1128667 (J Med Chem, 1995).

Target: Delta-type opioid receptor (Rattus norvegicus, UniProt P33533)
Experiment: Ability to inhibit [3H]DADLE binding to rat brain delta receptor
In short: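 [3H]DADLE (1.7-2.5 nM) on rat brain membranes, 3-4 h at 25 °C in 10 mM Tris-HCl pH 7.4 with 100 mM choline chloride, 3 mM MnCl2, 100 nM DAMGO blocking μ sites, and protease inhibitors. Nonspecific with 20 μM levallorphan. 8–10 concentrations, run twice; dilutions in Tris/1 mg/mL BSA. IC50 and slope factor from curve fitting.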

Chain of Delta-type opioid receptor (P33533 whole entry): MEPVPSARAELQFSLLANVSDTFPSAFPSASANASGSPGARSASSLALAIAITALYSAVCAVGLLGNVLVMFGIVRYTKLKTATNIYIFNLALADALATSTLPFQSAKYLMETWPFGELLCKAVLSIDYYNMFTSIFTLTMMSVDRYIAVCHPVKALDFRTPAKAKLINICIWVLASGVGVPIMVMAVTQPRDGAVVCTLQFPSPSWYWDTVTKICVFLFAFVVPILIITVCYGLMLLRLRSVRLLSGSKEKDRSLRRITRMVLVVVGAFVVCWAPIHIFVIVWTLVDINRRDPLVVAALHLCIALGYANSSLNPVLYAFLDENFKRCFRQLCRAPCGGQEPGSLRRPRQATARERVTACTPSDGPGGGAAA

SMILES	Ki [nM]
CN1CCC2(c3cccc(O)c3)CC(=O)/C(=C/c3ccc4ccccc4c3)C1C2 (stereo not given)	142
CN1CCC2(c3cccc(O)c3)CC(=O)/C(=C/c3cccc(I)c3)C1C2 (stereo not given)	141
CN1CCC2(c3cccc(O)c3)CC(=O)/C(=C/C3CC3)C1C2 (stereo not given)	> 1000
CN1CCC2(c3cccc(O)c3)CC(=O)/C(=C/c3ccccc3)C1C2 (single isomer, unassigned; (+))	735
COc1ccc(/C=C2/C(=O)CC3(c4cccc(O)c4)CCN(C)C2C3)cc1 (single isomer, unassigned; (+))	127
COc1cccc(/C=C2/C(=O)CC3(c4cccc(O)c4)CCN(C)C2C3)c1 (single isomer, unassigned; (+))	175
CN1CCC2(c3cccc(O)c3)CC(=O)/C(=C/c3ccc(I)cc3)C1C2 (single isomer, unassigned; (+))	321
CN1CCC2(c3cccc(O)c3)CC(=O)/C(=C/c3ccc(Cl)c(Cl)c3)C1C2 (single isomer, unassigned; (+))	271
CN1CCC2(c3cccc(O)c3)CC(=O)CC1C2 (single isomer, unassigned; (+))	505
CN1CCC2(c3cccc(O)c3)CC(=O)/C(=C/c3ccc(Cl)cc3)C1C2 (single isomer, unassigned; (-))	> 500
COc1ccc(/C=C2/C(=O)CC3(c4cccc(O)c4)CCN(C)C2C3)cc1 (single isomer, unassigned; (-))	> 500
COc1cccc(/C=C2/C(=O)CC3(c4cccc(O)c4)CCN(C)C2C3)c1 (single isomer, unassigned; (-))	> 400
CN1CCC2(c3cccc(O)c3)CC(=O)/C(=C/c3ccc(Cl)c(Cl)c3)C1C2 (single isomer, unassigned; (-))	> 500
COc1ccc(/C=C2/C(=O)CC3(c4cccc(O)c4)CCN(C)C2C3)cc1 (stereo in doubt; 4)	7.1
CN1CCC2(c3cccc(O)c3)CC(=O)/C(=C/c3ccc(Cl)cc3)C1C2 (stereo in doubt; 5)	> 1000
COc1cccc(/C=C2/C(=O)CC3(c4cccc(O)c4)CCN(C)C2C3)c1 (stereo in doubt; 6)	> 400
CN1CCC2(c3cccc(O)c3)CC(=O)/C(=C/c3cccc(Cl)c3)C1C2 (stereo in doubt; 7)	222
COc1cccc(C23CCN(C)C(C2)/C(=C\c2ccccc2)C(=O)C3)c1 (stereo in doubt; 10)	> 500
CN1CCC2(c3cccc(O)c3)CC(=O)/C(=C/c3ccc(Cl)cc3)C1C2 (stereo in doubt; (+)-5)	336
CN1CCC2(c3cccc(O)c3)CC(=O)/C(=C/c3cccc(Cl)c3)C1C2 (stereo in doubt; (+)-7)	217
CN1CCC2(c3cccc(O)c3)CC(=O)/C(=C/c3ccccc3)C1C2 (stereo in doubt; (-)-2)	1990

Target: Mu-type opioid receptor (Rattus norvegicus, UniProt P33535)
Experiment: Ability to inhibit [3H]DAMGO binding to rat brain Opioid receptor mu 1
In short: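 Rat brain membranes labelled with [3H]DAMGO (1-3 nM), 4 h at 25 °C in 50 mM Tris-HCl pH 7.4 with protease inhibitor cocktail. Nonspecific with 20 μM levallorphan. 8–10 concentrations, run twice; dilutions in Tris with 1 mg/mL BSA, 1 mM stocks in Tris containing 10% DMSO/5% Emulphor. IC50 and slope factor from curve fitting.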

Chain of Mu-type opioid receptor (P33535 whole entry): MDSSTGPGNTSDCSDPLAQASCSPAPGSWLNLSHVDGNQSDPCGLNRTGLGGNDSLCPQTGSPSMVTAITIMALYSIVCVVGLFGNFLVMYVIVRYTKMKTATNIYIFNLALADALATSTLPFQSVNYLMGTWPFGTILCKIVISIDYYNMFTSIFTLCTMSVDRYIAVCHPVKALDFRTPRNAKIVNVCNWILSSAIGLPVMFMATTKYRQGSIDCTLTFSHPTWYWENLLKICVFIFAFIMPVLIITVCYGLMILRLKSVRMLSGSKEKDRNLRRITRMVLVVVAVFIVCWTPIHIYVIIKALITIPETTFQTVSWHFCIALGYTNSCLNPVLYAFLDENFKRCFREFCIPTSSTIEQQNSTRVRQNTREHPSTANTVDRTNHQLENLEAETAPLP

SMILES	Ki [nM]
CN1CCC2(c3cccc(O)c3)CC(=O)/C(=C/c3ccc4ccccc4c3)C1C2 (stereo not given)	2.2
CN1CCC2(c3cccc(O)c3)CC(=O)/C(=C/c3cccc(I)c3)C1C2 (stereo not given)	9.1
CN1CCC2(c3cccc(O)c3)CC(=O)/C(=C/C3CC3)C1C2 (stereo not given)	11.2
CN1CCC2(c3cccc(O)c3)CC(=O)/C(=C/c3ccccc3)C1C2 (single isomer, unassigned; (+))	37.6
COc1ccc(/C=C2/C(=O)CC3(c4cccc(O)c4)CCN(C)C2C3)cc1 (single isomer, unassigned; (+))	3.9
COc1cccc(/C=C2/C(=O)CC3(c4cccc(O)c4)CCN(C)C2C3)c1 (single isomer, unassigned; (+))	12.6
CN1CCC2(c3cccc(O)c3)CC(=O)/C(=C/c3ccc(I)cc3)C1C2 (single isomer, unassigned; (+))	26.7
CN1CCC2(c3cccc(O)c3)CC(=O)/C(=C/c3ccc(Cl)c(Cl)c3)C1C2 (single isomer, unassigned; (+))	4.5
CN1CCC2(c3cccc(O)c3)CC(=O)CC1C2 (single isomer, unassigned; (+))	35.5
CN1CCC2(c3cccc(O)c3)CC(=O)/C(=C/c3ccc(Cl)cc3)C1C2 (single isomer, unassigned; (-))	48.2
COc1ccc(/C=C2/C(=O)CC3(c4cccc(O)c4)CCN(C)C2C3)cc1 (single isomer, unassigned; (-))	27
COc1cccc(/C=C2/C(=O)CC3(c4cccc(O)c4)CCN(C)C2C3)c1 (single isomer, unassigned; (-))	31.4
CN1CCC2(c3cccc(O)c3)CC(=O)/C(=C/c3ccc(Cl)c(Cl)c3)C1C2 (single isomer, unassigned; (-))	45.1
COc1ccc(/C=C2/C(=O)CC3(c4cccc(O)c4)CCN(C)C2C3)cc1 (stereo in doubt; 4)	4.1
CN1CCC2(c3cccc(O)c3)CC(=O)/C(=C/c3ccc(Cl)cc3)C1C2 (stereo in doubt; 5)	21.6
COc1cccc(/C=C2/C(=O)CC3(c4cccc(O)c4)CCN(C)C2C3)c1 (stereo in doubt; 6)	11.8
CN1CCC2(c3cccc(O)c3)CC(=O)/C(=C/c3cccc(Cl)c3)C1C2 (stereo in doubt; 7)	23.2
COc1cccc(C23CCN(C)C(C2)/C(=C\c2ccccc2)C(=O)C3)c1 (stereo in doubt; 10)	> 250
CN1CCC2(c3cccc(O)c3)CC(=O)/C(=C/c3ccc(Cl)cc3)C1C2 (stereo in doubt; (+)-5)	6.4
CN1CCC2(c3cccc(O)c3)CC(=O)/C(=C/c3cccc(Cl)c3)C1C2 (stereo in doubt; (+)-7)	11.8
CN1CCC2(c3cccc(O)c3)CC(=O)/C(=C/c3ccccc3)C1C2 (stereo in doubt; (-)-2)	392

Target: Kappa-type opioid receptor (Cavia porcellus, UniProt P41144)
Experiment: Ability to inhibit [3H]U-69593 binding to guinea pig Opioid receptor kappa 1
In short: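 Guinea pig brain membranes depleted of μ and δ sites by BIT/FIT pretreatment, labelled with [3H]U69,593 (1.2-2.3 nM), 4-6 h at 25 °C in 50 mM Tris-HCl pH 7.4 with protease inhibitors and 1 μg/mL captopril. Nonspecific with 1 μM U69,593. 8–10 concentrations, run twice; IC50 and slope factor from curve fitting.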

Chain of Kappa-type opioid receptor (P41144 whole entry): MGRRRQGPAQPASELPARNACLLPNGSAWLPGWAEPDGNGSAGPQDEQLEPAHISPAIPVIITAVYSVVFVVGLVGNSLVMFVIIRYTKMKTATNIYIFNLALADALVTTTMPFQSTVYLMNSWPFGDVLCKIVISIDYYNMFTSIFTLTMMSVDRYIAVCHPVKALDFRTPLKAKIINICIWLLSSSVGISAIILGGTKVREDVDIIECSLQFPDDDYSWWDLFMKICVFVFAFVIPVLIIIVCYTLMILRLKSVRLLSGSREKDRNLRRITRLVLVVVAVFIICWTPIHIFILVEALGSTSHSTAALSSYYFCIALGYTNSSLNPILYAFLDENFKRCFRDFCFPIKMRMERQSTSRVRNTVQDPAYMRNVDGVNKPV

SMILES	Ki [nM]
CN1CCC2(c3cccc(O)c3)CC(=O)/C(=C/c3ccc4ccccc4c3)C1C2 (stereo not given)	> 500
CN1CCC2(c3cccc(O)c3)CC(=O)/C(=C/c3cccc(I)c3)C1C2 (stereo not given)	> 500
CN1CCC2(c3cccc(O)c3)CC(=O)/C(=C/C3CC3)C1C2 (stereo not given)	> 500
CN1CCC2(c3cccc(O)c3)CC(=O)/C(=C/c3ccccc3)C1C2 (single isomer, unassigned; (+))	1090
COc1ccc(/C=C2/C(=O)CC3(c4cccc(O)c4)CCN(C)C2C3)cc1 (single isomer, unassigned; (+))	> 500
CN1CCC2(c3cccc(O)c3)CC(=O)/C(=C/c3ccc(I)cc3)C1C2 (single isomer, unassigned; (+))	> 1000
CN1CCC2(c3cccc(O)c3)CC(=O)CC1C2 (single isomer, unassigned; (+))	2540
CN1CCC2(c3cccc(O)c3)CC(=O)/C(=C/c3ccc(Cl)cc3)C1C2 (single isomer, unassigned; (-))	> 500
COc1cccc(/C=C2/C(=O)CC3(c4cccc(O)c4)CCN(C)C2C3)c1 (stereo in doubt; 6)	> 500
CN1CCC2(c3cccc(O)c3)CC(=O)/C(=C/c3cccc(Cl)c3)C1C2 (stereo in doubt; 7)	246
COc1cccc(C23CCN(C)C(C2)/C(=C\c2ccccc2)C(=O)C3)c1 (stereo in doubt; 10)	> 1000
CN1CCC2(c3cccc(O)c3)CC(=O)/C(=C/c3cccc(Cl)c3)C1C2 (stereo in doubt; (+)-7)	> 500
CN1CCC2(c3cccc(O)c3)CC(=O)/C(=C/c3ccccc3)C1C2 (stereo in doubt; (-)-2)	889

Target: Sigma 2 receptor
Experiment: Ability to inhibit [3H](+)-DTG binding to rat liver Sigma receptor type 2 in presence of dextrallorphan
In short: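 Rat liver membranes (male Sprague–Dawley, 150–200 g; Tris/sucrose homogenisation, differential centrifugation, 25 °C preincubation). 160 μg protein with 5 nM [3H]DTG plus 1 μM dextrallorphan to mask σ1, 50 mM Tris-HCl pH 8.0, 120 min at 25 °C. Nonspecific with 10 μM haloperidol. Filtration. 12 concentrations (0.05–10 000 or 0.5–100 000 nM); Ki via Cheng–Prusoff with Scatchard Kd; 2–3 experiments in duplicate, ±SEM.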

SMILES	Ki [nM]
CN1CCC2(c3cccc(O)c3)CC(=O)/C(=C/c3ccc4ccccc4c3)C1C2 (stereo not given)	80.2
CN1CCC2(c3cccc(O)c3)CC(=O)/C(=C/c3cccc(I)c3)C1C2 (stereo not given)	24
CN1CCC2(c3cccc(O)c3)CC(=O)/C(=C/C3CC3)C1C2 (stereo not given)	356
CN1CCC2(c3cccc(O)c3)CC(=O)/C(=C/c3ccccc3)C1C2 (single isomer, unassigned; (+))	16.5
COc1ccc(/C=C2/C(=O)CC3(c4cccc(O)c4)CCN(C)C2C3)cc1 (single isomer, unassigned; (+))	21.6
COc1cccc(/C=C2/C(=O)CC3(c4cccc(O)c4)CCN(C)C2C3)c1 (single isomer, unassigned; (+))	38.2
CN1CCC2(c3cccc(O)c3)CC(=O)/C(=C/c3ccc(I)cc3)C1C2 (single isomer, unassigned; (+))	52.6
CN1CCC2(c3cccc(O)c3)CC(=O)/C(=C/c3ccc(Cl)c(Cl)c3)C1C2 (single isomer, unassigned; (+))	13.4
CN1CCC2(c3cccc(O)c3)CC(=O)/C(=C/c3ccc(Cl)cc3)C1C2 (single isomer, unassigned; (-))	26.5
COc1ccc(/C=C2/C(=O)CC3(c4cccc(O)c4)CCN(C)C2C3)cc1 (single isomer, unassigned; (-))	81.3
COc1cccc(/C=C2/C(=O)CC3(c4cccc(O)c4)CCN(C)C2C3)c1 (single isomer, unassigned; (-))	46.3
CN1CCC2(c3cccc(O)c3)CC(=O)/C(=C/c3ccc(Cl)c(Cl)c3)C1C2 (single isomer, unassigned; (-))	35.5
COc1ccc(/C=C2/C(=O)CC3(c4cccc(O)c4)CCN(C)C2C3)cc1 (stereo in doubt; 4)	35
CN1CCC2(c3cccc(O)c3)CC(=O)/C(=C/c3ccc(Cl)cc3)C1C2 (stereo in doubt; 5)	9.5
COc1cccc(/C=C2/C(=O)CC3(c4cccc(O)c4)CCN(C)C2C3)c1 (stereo in doubt; 6)	44.3
CN1CCC2(c3cccc(O)c3)CC(=O)/C(=C/c3cccc(Cl)c3)C1C2 (stereo in doubt; 7)	34.5
COc1cccc(C23CCN(C)C(C2)/C(=C\c2ccccc2)C(=O)C3)c1 (stereo in doubt; 10)	81.7
CN1CCC2(c3cccc(O)c3)CC(=O)/C(=C/c3ccc(Cl)cc3)C1C2 (stereo in doubt; (+)-5)	6.4
CN1CCC2(c3cccc(O)c3)CC(=O)/C(=C/c3cccc(Cl)c3)C1C2 (stereo in doubt; (+)-7)	22.4
CN1CCC2(c3cccc(O)c3)CC(=O)/C(=C/c3ccccc3)C1C2 (stereo in doubt; (-)-2)	154

Test system: Sigma 2 receptor
Experiment: Ratio of binding affinity towards guinea-pig brain […] receptor to rat liver sigma-2 receptor

SMILES	Ratio
CN1CCC2(c3cccc(O)c3)CC(=O)/C(=C/c3ccc4ccccc4c3)C1C2 (stereo not given)	0.21
CN1CCC2(c3cccc(O)c3)CC(=O)/C(=C/c3cccc(I)c3)C1C2 (stereo not given)	68
CN1CCC2(c3cccc(O)c3)CC(=O)/C(=C/C3CC3)C1C2 (stereo not given)	0.18
CN1CCC2(c3cccc(O)c3)CC(=O)/C(=C/c3ccc(I)cc3)C1C2 (single isomer, unassigned; (+))	32

Target: not listed separately
Experiment: Ability to inhibit [3H](+)-pentazocine binding to guinea pig brain Sigma receptor type 1

SMILES	Ki [nM]
COc1cccc(C23CCN(C)C(C2)/C(=C\c2ccccc2)C(=O)C3)c1 (stereo in doubt; 10)	138
